# High-throughput results deposited in PubChem BioAssay by several laboratories.
# An excerpt weighted towards active compounds, which were near 4% of everything screened.
# DAGLB inhibitor = blocks human DAGLB lipase activity; Q8NCG7; inhibition, % at 5.17 µM; AID 504411; hit rate 0.059% among 340,000; HEK293T DAGLB membrane lysate, EnzChek fluorogenic substrate; in the data active = inhibition above about 34%;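 also: 0% = enzyme with vehicle and 100% = wells lacking enzyme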
# Target sequence (Q8NCG7 whole entry, looked up): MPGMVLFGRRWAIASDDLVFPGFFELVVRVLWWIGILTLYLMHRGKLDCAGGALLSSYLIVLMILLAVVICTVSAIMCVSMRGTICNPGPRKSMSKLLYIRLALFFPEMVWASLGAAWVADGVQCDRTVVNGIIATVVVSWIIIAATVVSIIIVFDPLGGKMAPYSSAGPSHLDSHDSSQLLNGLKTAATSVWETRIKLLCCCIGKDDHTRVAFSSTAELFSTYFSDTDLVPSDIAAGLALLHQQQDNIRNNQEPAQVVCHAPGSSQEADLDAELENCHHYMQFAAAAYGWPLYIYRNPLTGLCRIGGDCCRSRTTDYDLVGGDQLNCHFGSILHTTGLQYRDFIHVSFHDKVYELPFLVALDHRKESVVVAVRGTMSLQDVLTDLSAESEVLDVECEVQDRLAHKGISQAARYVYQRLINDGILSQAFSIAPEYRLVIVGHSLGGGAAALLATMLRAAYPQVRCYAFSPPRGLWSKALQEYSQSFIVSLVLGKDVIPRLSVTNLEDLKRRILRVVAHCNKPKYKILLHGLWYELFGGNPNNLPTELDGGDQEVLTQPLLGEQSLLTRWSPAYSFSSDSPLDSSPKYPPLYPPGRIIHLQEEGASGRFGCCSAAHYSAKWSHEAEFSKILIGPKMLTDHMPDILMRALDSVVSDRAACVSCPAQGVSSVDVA
# GPR7 antag = blocks human GPR7 receptor signaling; GPR7-expressing cells, fluorescence antagonist assay; inhibition, % at 4.4 µM; hit rate 1.1% among 290,000; AID 1861; in the data active = inhibition above about 16%, passing the limit was not always enough;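 also: cells stimulated with the agonist NPW; 0% = agonist with vehicle and 100% = vehicle without agonist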
# TAAR1 antag = human TAAR1 antagonism; AID 624466; hit rate 1.5% among 360,000; CHO RD-HGA16 TAAR1, Fluo-8 calcium fluorescence, antagonist; inhibition, % at 3 µM;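 active = inhibition above a per-plate cutoff, the mean inhibition of test compounds on that plate plus 3 SD, cut at about 49% in these data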;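 also: 0% = DMSO plus EC80 beta-PEA response and 100% = DMSO alone without agonist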
#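 System: RD-HGA16 CHO cells with stable hTAAR1 and Gα16 | Probe or stimulus: EC80 β-phenethylamine stimulus | Dosing: 3 µM, single point | Times: Dye loading 75 min at 37 °C, then 30 min room temperature | Measured by: Fluo-8 calcium-sensitive fluorescence | Read-out basis: % inhibition of agonist calcium response | Replicates: n of 1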
# MPTP inh = permeability transition pore inhibition. inhibition, % at 10 µM. AID 602449. isolated mouse mitochondria, Ca2+ swelling absorbance, 30 min. hit rate 1.4% among 360,000;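 active = inhibition of 50% or more, scaled per plate between neutral and stimulator controls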;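 also: 0% = DMSO wells given calcium and 100% = 1 mM EGTA wells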
# TAAR1 ag = agonists of human TAAR1; hit rate 0.99% among 360,000; Q96RJ0; activation, % at 3 µM; CHO RD-HGA16 TAAR1, Fluo-8 calcium fluorescence; vehicle wells 0%, saturating PEA agonist 100%;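 active = activation above the mean activation of all test compounds in the run plus 3 SD, cut at about 38% in these data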
#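 System: CHO-derived RD-HGA16 cells with stable Gα16 and human TAAR1. Times: 17-24 h plating, Fluo-8 75 min 37 °C, 30 min RT. Measured by: calcium-sensitive Fluo-8 signal, excitation 470-495, emission 515-575 nm. Read-out basis: % activation relative to PEA EC100 response. Control set: DMSO and PEA EC100. Repeats: no replicates (n 1).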
# * = called active by the depositor; . = no result given.
SMILES,DAGLB inhibitor,GPR7 antag,TAAR1 antag,MPTP inh,TAAR1 ag
N#CC1=C(N)NC(SCC(=O)c2ccc(Cl)cc2)=C(C#N)C12CCCC2,0,3,51*,30,10
Cc1ccc(OCC(O)CNCc2ccccc2)cc1C (centres undefined),-5,0,-28,1,6
COc1ccc(-c2csc(Nc3ccc(S(=O)(=O)Nc4cc(C)on4)cc3)n2)cc1C,10,-19,49*,0,12
O=S(=O)(c1ccc(NC(=S)NCc2ccc(F)cc2)cc1)N1CCOCC1,-3,10,27,41,44*
O=C(NCc1ccccc1)c1cccc2c1C(=O)c1ccc(/C=C/c3ccccc3)cc1S2(=O)=O,9,.,58*,1,14
CCOc1cccc2sc(N(CCCN(C)C)C(=O)c3ccc(S(=O)(=O)N(C)Cc4ccccc4)cc3)nc12,-2,15,54*,5,35
CCc1c(-c2ccc(OC)cc2)ncn1CCc1ccccc1OC,.,.,-16,.,18
Cc1ccc(C(=O)N2N=C(c3ccc(NS(C)(=O)=O)cc3)CC2c2cccs2)cc1 (centres undefined),2,3,-7,1,6
C[C@@]12C(=O)N(c3ccccc3)C(=O)N1[C@@H]1c3ccccc3OC[C@@H]1[C@H]2c1ccccc1,6,.,55*,1,6
CC(=O)NC(c1ccc(F)c(F)c1)c1nc(-c2cnc3ccccc3c2)cs1 (centres undefined),.,.,0,-2,2
CCOC(=O)C(C)(C)CC#CCN(CC#Cc1ccccc1)S(=O)(=O)c1ccc(C)cc1,.,.,29,.,1
CCC(Oc1ccc2c(=O)c(-c3ccccc3OC)coc2c1)C(=O)OCc1ccccc1 (centres undefined),-11,-5,55*,8,-1
C[C@H](NC(=O)c1nc[nH]c1C(=O)N[C@@H](C)c1ccccc1)c1ccccc1,-1,.,54*,-1,42*
O=C(NC1CCCC1)C(c1ccccc1)n1c(-c2cccc3ccccc23)nc2ccccc21 (centres undefined),.,.,-34,2,-3
Cc1ccc(NC(=O)COC(=O)c2c(-c3ccccc3)noc2C)cc1,-7,.,9,0,-1
Cc1ccccc1NC(=O)c1cc(-c2ccco2)nc2ccccc12,.,.,60*,1,7
CC(=O)c1ccc(OC2(C)CCN(Cc3cc4ccccc4[nH]3)C2)cc1 (centres undefined),.,.,-14,2,2
Clc1ccccc1-c1cnc2sc(NCc3ccc4c(c3)OCO4)nn12,.,.,-18,1,4
O=c1[nH]cnc2c1nnn2C1OC(CO)C(O)C1O (centres undefined),.,.,-26,-2,3
CCOC(=O)c1sc2nc(CSc3ccccc3)nc(N3CCCN(C)CC3)c2c1C,-1,8,-13,33,38*
CSC1=NSC2=NC(=O)/C(=C/c3coc4ccc(O)cc4c3=O)C(=N)N12,-46,-5,109*,25,412*
Nc1c(C(=O)NCC2CCCO2)c2nc3ccccc3nc2n1-c1ccccc1 (centres undefined),-1,16,50*,0,27
COc1ccccc1-n1c(-c2ccccc2)c[n+]2c1CCc1ccccc1-2,1,28*,4,8,4
CCCCCCCCOC(=O)c1c(CSC(=N)N)n(C)c2cc(Br)c(OC(C)=O)cc12,.,-9,-16,0,90*
COc1cc(C)ccc1OCC(=O)OCC(=O)c1[nH]c(C)c(C(C)=O)c1C,-3,.,27,0,8
SMILES,DAGLB inhibitor,GPR7 antag,TAAR1 antag,MPTP inh,TAAR1 ag
CCCS(=O)(=O)NC(=O)C1(C)CCCN(C(=O)c2oc3ccccc3c2C)C1 (centres undefined),.,.,-8,1,4
O=C(COC(=O)c1ccc(O)cc1)Nc1cc(C(F)(F)F)ccc1Cl,-3,1,4,-2,38*
OC1(c2ccc(OC(F)F)cc2)CSC(=Nc2cccnc2)N1Cc1ccco1 (centres undefined),0,20*,57*,0,10
COc1ccc(Br)cc1C1CC(=O)N2CN(C)CSC2=C1C#N (centres undefined),3,-10,-9,1,46*
CC(C)(C)c1ccc(OCCC(=O)OCC(=O)N2c3ccccc3NC(=O)C2(C)C)cc1,1,.,93*,2,9
COc1ccc(OC)c(NC(=O)C2CC2c2ccccc2)c1 (centres undefined),-5,13,-5,0,2
CCCCCCCCN1C(=O)[C@@H](CC(=O)NCCCOCCCC)C[C@@]2(C(=O)OC)C1=C[C@H](C1CCCC1)O[C@@H]2C,.,.,-16,.,-2
NC(CCc1ccccc1)c1csc(Nc2cnccn2)n1 (centres undefined),.,.,-13,0,8
CC(C)(C)C(=O)Nc1ccccc1C(=O)Nc1cc(Cl)ccc1Cl,-10,0,27,4,54*
NNC(=S)Nc1ccc(C(F)(F)F)cc1Cl,-6,-7,-31,2,4
COc1ccccc1N1CCN(C(=O)C2CCCN(S(=O)(=O)c3ccc4c(c3)CCCN4C(C)=O)C2)CC1 (centres undefined),-1,10,68*,-1,15
COC(=O)C1=C(C)N(C)C(=NCC2CC2)NC1c1ccccc1C(F)(F)F (centres undefined),.,.,-25,.,1
O=C(CSc1ccc(-c2nc3ccccc3[nH]2)cn1)Nc1ccc(S(=O)(=O)N2CCCC2)cc1,-1,-9,51*,-4,8
C/C(=N\Nc1cc(N2CCOCC2)ncn1)c1ccc(O)cc1,-2,-15,14,1,3
C=CCCCCCCCCc1nc(SCC(C)=O)n[nH]1,-2,20*,22,13,-1
Cc1ccc(N=c2ssnc2Cl)cc1,-1,-8,16,1,41*
CC(=O)Oc1ccccc1C(=O)C=Cc1cccc([N+](=O)[O-])c1,1,.,7,2,1
O=C(Cc1ccc(Br)cc1)NNC(=O)Nc1ccc(Cl)cc1,-1,9,3,3,2
COc1ccc2c(COC(=O)c3cccc(S(=O)(=O)NCC(C)C)c3)cc(=O)oc2c1,0,9,65*,-1,10
O=C(COC(=O)c1cnccn1)NCc1ccccc1Cl,0,.,10,-1,1
COc1ccc(/C=N/NC(=O)c2cccc(NC(=O)c3ccccc3Cl)c2)cc1,-2,4,16,-2,8
COCCCN(Cc1cc(OC)c(OC)c(OC)c1)C(=S)Nc1cccc(SC)c1,-1,.,4,0,5
CCCCN1C(=O)C(CC(=O)NCC2CCCCC2)CC(C(=O)N2CCCCCC2)=C1C (centres undefined),.,.,-19,0,-2
O=[N+]([O-])c1ccc(C(=S)N2CCC(Cc3ccccc3)CC2)cc1,-8,1,53*,2,3
OC(CNCc1ccccc1)c1ccccc1 (centres undefined),-2,-9,4,1,3
